Key:
SK-MEL-28 = experiment: Antitumor activity against human SK-MEL-28 by sulforhodamine B assay; assay type: functional, cell-based
Summary of the method: (§1)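 Human tumour lines from ATCC; growth inhibition by sulforhodamine B staining, absorbance read at 530 nm; IC50 taken as the drug concentration inhibiting cell growth by 50%, calculated by curve fitting.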

HCT-15 [1] = experiment: Antitumor activity against human paclitaxel-resistant HCT15 by sulforhodamine B assay; assay type: functional, cell-based; summary of the method: as §1
HCT-116 [2] = experiment: Resistant index, ratio of IC50 for paclitacel-resistant human HCT15 cells to IC50 for human HCT116 cells; assay type: functional
Summary of the method: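 Index computed as IC50 in HCT-15 divided by IC50 in HCT 116, both from sulforhodamine B growth inhibition with absorbance at 530 nm.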

MDA-MB-231 = experiment: Antitumor activity against human MDA-MB-231 by sulforhodamine B assay; assay type: functional, cell-based; summary of the method: as §1
PC-3 = experiment: Antitumor activity against human PC3 by sulforhodamine B assay; assay type: functional, cell-based; summary of the method: as §1
PANC-1 = experiment: Antitumor activity against human PANC1 by sulforhodamine B assay; assay type: functional, cell-based; summary of the method: as §1
CAKI-1 = experiment: Antitumor activity against human Caki1 by sulforhodamine B assay; assay type: functional, cell-based; summary of the method: as §1
OVCAR-3 = experiment: Antitumor activity against human OVCAR-3 by sulforhodamine B assay; assay type: functional, cell-based; summary of the method: as §1
SNB-19 = experiment: Antitumor activity against human SNB19 by sulforhodamine B assay; assay type: functional, cell-based; summary of the method: as §1
HCT-116 [3] = experiment: Antitumor activity against human HCT116 by sulforhodamine B assay; assay type: functional, cell-based; summary of the method: as §1
HCT-15 [4] = experiment: Antitumor activity against paclitaxel-resistant human HCT15 cells xenografted in BALB/c mouse assessed as tumor growth inhibition at 10 mg/kg, ip qd thrice a week from day 10 to day 29; assay type: functional; conditions: HCT-15, ip, route intraperitoneal
Summary of the method: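 Female athymic BALB/c nu/nu mice, six weeks old, received 1 × 10^6 paclitaxel-resistant HCT-15 cells in 0.2 ml RPMI subcutaneously in the right flank. Once tumors were in range, mice were assigned to groups. Dosing was 10 mg/kg/day ip in 5% Cremophor plus 5% ethanol in PBS, three times weekly, days 10–29. Tumor diameters were measured by caliper every 3–5 days. Body weight was monitored.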

| Compound | IC50 (SK-MEL-28) [nM] | IC50 (HCT-15 [1]) [nM] | Ratio IC50 (HCT-116 [2]) | IC50 (MDA-MB-231) [nM] | IC50 (PC-3) [nM] | IC50 (PANC-1) [nM] | IC50 (CAKI-1) [nM] | IC50 (OVCAR-3) [nM] | IC50 (SNB-19) [nM] | IC50 (HCT-116 [3]) [nM] | inhibition in vivo at 10 mg/kg (HCT-15 [4]) [%] |
| --- | --- | --- | --- | --- | --- | --- | --- | --- | --- | --- | --- |
| Cc1cccc(-c2cc3ccc(N(C)C)cc3c(N)n2)c1.Cl | 32 | 21 | 0.91 | 21 | 24 | 18 | 23 | 16 | 28 | 23 |  |
| COc1ccc(-c2cc3cc(C)ccc3c(N)n2)cc1 | 1800 |  |  | 930 | 2980 | 2270 | 750 | 790 | 2230 | 1360 |  |
| Cc1cccc(-c2cc3ccc(C)cc3c(N)n2)c1 | 500 |  |  | 210 | 710 | 690 | 440 | 290 | 530 | 280 |  |
| Cc1ccc2cc(-c3ccc4c(c3)OCO4)nc(N)c2c1 | 420 |  |  | 150 | 250 | 370 | 130 | 230 | 380 | 180 |  |
| CC(=O)O[C@H]1C(=O)[C@@]2(C)[C@H]([C@H](OC(=O)c3ccccc3)[C@]3(O)C[C@H](OC(=O)[C@H](O)[C@@H](NC(=O)c4ccccc4)c4ccccc4)C(C)=C1C3(C)C)[C@]1(OC(C)=O)CO[C@@H]1C[C@@H]2O [PACLITAXEL] |  |  | 70 |  |  |  |  |  |  |  | 48.8 |
| COc1cc(OC)cc(-c2cc3cc(C)ccc3c(N)n2)c1 | 410 |  |  | 180 | 430 | 380 | 160 | 180 | 470 | 240 |  |
| COc1ccc(C)c(-c2cc3ccc(C)cc3c(N)n2)c1 | 51 |  |  | 30 | 70 | 58 | 47 | 42 | 52 | 42 |  |
| COc1ccccc1-c1cc2ccc(C)cc2c(N)n1 | 670 |  |  | 320 | 1010 | 680 | 220 | 510 | 780 | 470 |  |
| COc1cccc(-c2cc3cc(C)ccc3c(N)n2)c1 | 340 |  |  | 140 | 250 | 310 | 130 | 180 | 290 | 190 |  |
| COc1cc2cc(-c3c(C)cccc3C)nc(N)c2cc1OC | 630 |  |  | 250 | 680 | 540 | 530 | 160 | 420 | 790 |  |

From ChEMBL document CHEMBL1221267, “Synthesis, in vitro and in vivo evaluation of 3-arylisoquinolinamines as potent antitumor agents” (Bioorg Med Chem Lett, 2010)
